Experiment: Treatment-emergent adverse events, MAD period and b.i.d. cohort
Format: in vivo, human
How it was run: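 Double-blind, placebo-controlled study in healthy men and nonchildbearing women aged 18–55 y. The SAD period gave one fasted oral dose; the MAD period gave fed dosing q.d. for 10 days, plus a separate b.i.d. cohort. TEAEs, serious AEs and discontinuation AEs were monitored ≥28 days after the last dose. Vital signs, physical exam, 12-lead ECG, hematology, clinical chemistry and urinalysis were also recorded. Data summarized descriptively.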

[1] = MAD Japanese cohort 400 mg q.d. (n = 5)

Compound: Cn1cc(-c2cn3nccc3c(-c3cnn([C@]4(CC#N)C[C@@H](C#N)C4)c3)n2)cn1 [PF‐06826647]
- AEs (MAD 30 mg q.d. (n = 6)): 2 n
- AEs leading to permanent discontinuation of study drug (MAD 30 mg q.d. (n = 6)): 0 n
- AEs leading to study drug dose reduction or interruption (MAD 30 mg q.d. (n = 6)): 0 n
- Participants with AE (MAD 30 mg q.d. (n = 6)): 2 (33.3) n (%)
- Participants with TEAEs: Alanine aminotransferase increased (MAD 30 mg q.d. (n = 6)): 0 n (%)
- Participants with TEAEs: Blood creatinine increased (MAD 30 mg q.d. (n = 6)): 0 n (%)
- Participants with TEAEs: Constipation (MAD 30 mg q.d. (n = 6)): 1 (16.7) n (%)
- Participants with TEAEs: Dysuria (MAD 30 mg q.d. (n = 6)): 0 n (%)
- Participants with TEAEs: Gastrointestinal disorders (SOC) (MAD 30 mg q.d. (n = 6)): 2 (33.3) n (%)
- Participants with TEAEs: Headache (MAD 30 mg q.d. (n = 6)): 0 n (%)
- Participants with TEAEs: Investigations (SOC) (MAD 30 mg q.d. (n = 6)): 0 n (%)
- Participants with TEAEs: Nausea (MAD 30 mg q.d. (n = 6)): 1 (16.7) n (%)
- Participants with TEAEs: Nervous system disorders (SOC) (MAD 30 mg q.d. (n = 6)): 0 n (%)
- Participants with TEAEs: Renal and urinary disorders (SOC) (MAD 30 mg q.d. (n = 6)): 0 n (%)
- SAEs (MAD 30 mg q.d. (n = 6)): 0 n
- Severe AEs (MAD 30 mg q.d. (n = 6)): 0 n
- AEs (MAD 100 mg q.d. (n = 6)): 1 n
- AEs leading to permanent discontinuation of study drug (MAD 100 mg q.d. (n = 6)): 0 n
- AEs leading to study drug dose reduction or interruption (MAD 100 mg q.d. (n = 6)): 0 n
- Participants with AE (MAD 100 mg q.d. (n = 6)): 1 (16.7) n (%)
- Participants with TEAEs: Alanine aminotransferase increased (MAD 100 mg q.d. (n = 6)): 0 n (%)
- Participants with TEAEs: Blood creatinine increased (MAD 100 mg q.d. (n = 6)): 1 (16.7) n (%)
- Participants with TEAEs: Constipation (MAD 100 mg q.d. (n = 6)): 0 n (%)
- Participants with TEAEs: Dysuria (MAD 100 mg q.d. (n = 6)): 0 n (%)
- Participants with TEAEs: Gastrointestinal disorders (SOC) (MAD 100 mg q.d. (n = 6)): 0 n (%)
- Participants with TEAEs: Headache (MAD 100 mg q.d. (n = 6)): 0 n (%)
- Participants with TEAEs: Investigations (SOC) (MAD 100 mg q.d. (n = 6)): 1 (16.7) n (%)
- Participants with TEAEs: Nausea (MAD 100 mg q.d. (n = 6)): 0 n (%)
- Participants with TEAEs: Nervous system disorders (SOC) (MAD 100 mg q.d. (n = 6)): 0 n (%)
- Participants with TEAEs: Renal and urinary disorders (SOC) (MAD 100 mg q.d. (n = 6)): 0 n (%)
- SAEs (MAD 100 mg q.d. (n = 6)): 0 n
- Severe AEs (MAD 100 mg q.d. (n = 6)): 0 n
- AEs (MAD 400 mg q.d. (n = 6)): 1 n
- AEs leading to permanent discontinuation of study drug (MAD 400 mg q.d. (n = 6)): 0 n
- AEs leading to study drug dose reduction or interruption (MAD 400 mg q.d. (n = 6)): 0 n
- Participants with AE (MAD 400 mg q.d. (n = 6)): 1 (16.7) n (%)
- Participants with TEAEs: Alanine aminotransferase increased (MAD 400 mg q.d. (n = 6)): 0 n (%)
- Participants with TEAEs: Blood creatinine increased (MAD 400 mg q.d. (n = 6)): 1 (16.7) n (%)
- Participants with TEAEs: Constipation (MAD 400 mg q.d. (n = 6)): 0 n (%)
- Participants with TEAEs: Dysuria (MAD 400 mg q.d. (n = 6)): 0 n (%)
- Participants with TEAEs: Gastrointestinal disorders (SOC) (MAD 400 mg q.d. (n = 6)): 0 n (%)
- Participants with TEAEs: Headache (MAD 400 mg q.d. (n = 6)): 0 n (%)
- Participants with TEAEs: Investigations (SOC) (MAD 400 mg q.d. (n = 6)): 1 (16.7) n (%)
- Participants with TEAEs: Nausea (MAD 400 mg q.d. (n = 6)): 0 n (%)
- Participants with TEAEs: Nervous system disorders (SOC) (MAD 400 mg q.d. (n = 6)): 0 n (%)
- Participants with TEAEs: Renal and urinary disorders (SOC) (MAD 400 mg q.d. (n = 6)): 0 n (%)
- SAEs (MAD 400 mg q.d. (n = 6)): 0 n
- Severe AEs (MAD 400 mg q.d. (n = 6)): 0 n
- AEs (MAD 1,200 mg q.d. (n = 5)): 1 n
- AEs leading to permanent discontinuation of study drug (MAD 1,200 mg q.d. (n = 5)): 0 n
- AEs leading to study drug dose reduction or interruption (MAD 1,200 mg q.d. (n = 5)): 0 n
- Participants with AE (MAD 1,200 mg q.d. (n = 5)): 1 (20.0) n (%)
- Participants with TEAEs: Alanine aminotransferase increased (MAD 1,200 mg q.d. (n = 5)): 0 n (%)
- Participants with TEAEs: Blood creatinine increased (MAD 1,200 mg q.d. (n = 5)): 1 (20.0) n (%)
- Participants with TEAEs: Constipation (MAD 1,200 mg q.d. (n = 5)): 0 n (%)
- Participants with TEAEs: Dysuria (MAD 1,200 mg q.d. (n = 5)): 0 n (%)
- Participants with TEAEs: Headache (MAD 1,200 mg q.d. (n = 5)): 0 n (%)
- Participants with TEAEs: Investigations (SOC) (MAD 1,200 mg q.d. (n = 5)): 1 (20.0) n (%)
- Participants with TEAEs: Nausea (MAD 1,200 mg q.d. (n = 5)): 0 n (%)
- Participants with TEAEs: Nervous system disorders (SOC) (MAD 1,200 mg q.d. (n = 5)): 0 n (%)
- Participants with TEAEs: Renal and urinary disorders (SOC) (MAD 1,200 mg q.d. (n = 5)): 0 n (%)
- SAEs (MAD 1,200 mg q.d. (n = 5)): 0 n
- Severe AEs (MAD 1,200 mg q.d. (n = 5)): 0 n
- AEs [1]: 2 n
- AEs leading to permanent discontinuation of study drug [1]: 0 n
- AEs leading to study drug dose reduction or interruption [1]: 0 n
- Participants with AE [1]: 1 (20.0) n (%)
- Participants with TEAEs: Alanine aminotransferase increased [1]: 1 (20.0) n (%)
- Participants with TEAEs: Blood creatinine increased [1]: 0 n (%)
- Participants with TEAEs: Constipation [1]: 0 n (%)
